The values that follow come from ChEMBL document CHEMBL1268902, “9-Dihydroerythromycin ethers as motilin agonists--developing structure-activity relationships for potency and safety” (Bioorg Med Chem, 2010).

Series [1] in a line: Induction of contraction in rabbit smooth muscle at EC90 concentration after three cycles of administration and washout measured after 4th dose. The series is classed as functional, Oryctolagus cuniculus, Muscle tissue. The essentials:
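Rabbit smooth muscle contractility; drug applied at EC90 concentration through three cycles of administration and washout, tachyphylaxis reported as % contractility response then obtained.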

Series [2] concerns Streptococcus pneumoniae. As to the kind of experiment: Antibacterial activity against erythromycin-sensitive Streptococcus pneumoniae ATCC 6301. It counts as functional. The essentials:
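MIC determined by growth inhibition; routine screening used the highly erythromycin-sensitive strain S. pneumoniae ATCC6301.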

Series [3] in a line: Induction of contraction in rabbit smooth muscle. It counts as functional, tissue-based, Oryctolagus cuniculus, Muscle tissue. The essentials:
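Rabbit smooth muscle contractility assay; EC50 taken as the concentration giving 50% of maximal possible contraction.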

In series [4] the target is T1, hERG (KCNH2) (Homo sapiens, UniProt Q12809). The series can be described thus: Inhibition of human ERG at 300 uM.
The target in series [5] is T1, hERG (KCNH2). The series can be described thus: Inhibition of human ERG at 30 uM.

≈ marks a conversion by molar mass, not a printed value.

T1 sequence (Q12809 whole entry): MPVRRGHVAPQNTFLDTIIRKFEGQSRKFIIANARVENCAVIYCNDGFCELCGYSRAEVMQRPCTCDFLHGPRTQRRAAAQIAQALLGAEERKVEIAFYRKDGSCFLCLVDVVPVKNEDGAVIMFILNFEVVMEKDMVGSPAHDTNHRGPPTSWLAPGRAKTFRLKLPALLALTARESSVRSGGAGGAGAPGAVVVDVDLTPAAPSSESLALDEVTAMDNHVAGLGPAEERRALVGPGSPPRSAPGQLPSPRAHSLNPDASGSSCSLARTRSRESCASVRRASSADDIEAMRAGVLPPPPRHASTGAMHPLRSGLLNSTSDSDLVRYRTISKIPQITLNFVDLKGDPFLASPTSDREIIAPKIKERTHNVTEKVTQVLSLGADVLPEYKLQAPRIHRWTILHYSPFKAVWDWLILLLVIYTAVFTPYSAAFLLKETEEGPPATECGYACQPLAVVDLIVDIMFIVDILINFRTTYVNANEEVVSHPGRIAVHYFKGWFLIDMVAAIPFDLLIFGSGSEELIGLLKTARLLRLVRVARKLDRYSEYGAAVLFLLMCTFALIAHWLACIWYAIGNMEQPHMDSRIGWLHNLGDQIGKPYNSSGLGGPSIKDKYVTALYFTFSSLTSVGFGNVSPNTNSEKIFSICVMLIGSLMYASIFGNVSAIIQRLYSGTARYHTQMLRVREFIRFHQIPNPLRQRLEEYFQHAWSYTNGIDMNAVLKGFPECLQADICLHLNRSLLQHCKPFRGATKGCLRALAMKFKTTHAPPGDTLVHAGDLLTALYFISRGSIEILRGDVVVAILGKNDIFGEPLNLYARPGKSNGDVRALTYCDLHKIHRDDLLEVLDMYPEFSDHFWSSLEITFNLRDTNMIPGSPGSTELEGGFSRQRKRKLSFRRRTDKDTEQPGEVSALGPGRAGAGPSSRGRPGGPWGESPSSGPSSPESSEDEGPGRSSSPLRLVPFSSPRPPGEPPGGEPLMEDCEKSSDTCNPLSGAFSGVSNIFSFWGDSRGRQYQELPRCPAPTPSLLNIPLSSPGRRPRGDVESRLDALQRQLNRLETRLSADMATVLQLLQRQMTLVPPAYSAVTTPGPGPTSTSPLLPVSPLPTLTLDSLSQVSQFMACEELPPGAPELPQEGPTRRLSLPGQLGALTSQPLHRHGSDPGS

Usually MIC stands for the lowest concentration found to suppress growth. In general, EC50 refers to the concentration giving half of the maximal effect. A higher EC50 goes with a need for much substance. By inhibition is commonly meant the percentage by which the read-out fell short of the control. With `CC[C@H]1OC(=O)[C@H](C)[C@@H](O[C@H]2C[C@@](C)(OC)[C@@H](O)[C@H](C)O2)[C@H](C)[C@@H](O[C@@H]2O[C@H](C)C[C@H](N(C)C(C)C)[C@H]2O)[C@](C)(O)C[C@@H](C)[C@H](OCCNS(C)(=O)=O)[C@H](C)[C@@H](O)[C@]1(C)O`, the Activity in series [1] is recorded as 94%. This molecule also registered an MIC in series [2] of over 128 µg/mL. The molecule also showed an EC50 in series [3] of 240 nM. In series [4], this molecule came in with an inhibition at 300 µM of 79%. Further, in series [5], 30 µM produced 12% inhibition.

As for `CC[C@H]1OC(=O)[C@H](C)[C@@H](O[C@H]2C[C@@](C)(OC)[C@@H](O)[C@H](C)O2)[C@H](C)[C@@H](O[C@@H]2O[C@H](C)C[C@H](N(C)C(C)C)[C@H]2O)[C@](C)(O)C[C@@H](C)[C@H](OCc2cc(C)on2)[C@H](C)[C@@H](O)[C@]1(C)O`, the Activity in series [1] is 78%. Besides, it took 128 µg/mL (≈ 149 µM) to inhibit growth in series [2] (MIC). The midpoint of the response in series [3], the EC50, lay at 110 nM. For the same molecule, testing at 300 µM in series [4] gave an inhibition of 90%. Besides, 30 µM produced 45% inhibition in series [5].
